The source made the active and inactive calls.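 How the source made its calls: active means spectra count ratio compound/DMSO 0.5 or lower for pPAFAH, with at most one off-target serine hydrolase also that low; inactive means ratio above 0.5 for pPAFAH, or two-plus off-targets hit.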
Key:
Experiment in all cases: serine hydrolase selectivity in brain membranes, late-stage follow-up, selectivity assay for pPAFAH inhibitor project, biochemical, LC-MS/MS, mouse brain membrane proteome (AID 588785)
Abhd11 = settings: ABPP-MudPIT FP-biotin spectral counts, at 1 µM, stronger effect = lower value
In short: (§1)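 Test system: mouse brain membrane proteome; amount: proteome at 1 mg/mL protein; detection: ABPP-MudPIT LC-MS/MS spectral counting; replication: 3–4 biological replicates; schedule: 30 min 37 °C compound, 2 h 25 °C probe; measure: Compound/DMSO spectral-count ratio per protein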

Abhd12 = settings: ABPP-MudPIT FP-biotin spectral counts, at 1 µM, stronger effect = lower value
In short: as §1

Abhd3 = settings: ABPP-MudPIT FP-biotin spectral counts, at 1 µM, stronger effect = lower value
In short: as §1

Abhd4 = Abhd4 (UniProt Q8VD66); settings: ABPP-MudPIT FP-biotin spectral counts, at 1 µM, stronger effect = lower value
Sequence of Abhd4 (Q8VD66 whole entry, looked up): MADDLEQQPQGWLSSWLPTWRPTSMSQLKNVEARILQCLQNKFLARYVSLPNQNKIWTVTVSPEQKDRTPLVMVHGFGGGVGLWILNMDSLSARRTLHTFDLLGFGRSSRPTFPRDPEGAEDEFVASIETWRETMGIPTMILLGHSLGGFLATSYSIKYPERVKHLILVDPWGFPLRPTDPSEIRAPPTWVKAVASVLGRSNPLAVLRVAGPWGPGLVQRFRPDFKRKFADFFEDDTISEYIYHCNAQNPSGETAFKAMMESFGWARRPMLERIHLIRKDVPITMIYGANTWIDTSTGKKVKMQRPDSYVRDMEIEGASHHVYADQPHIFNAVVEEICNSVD
In short: as §1

Ache = settings: ABPP-MudPIT FP-biotin spectral counts, at 1 µM, stronger effect = lower value
In short: as §1

Acot1 = settings: ABPP-MudPIT FP-biotin spectral counts, at 1 µM, stronger effect = lower value
In short: as §1

Acot2 = settings: ABPP-MudPIT FP-biotin spectral counts, at 1 µM, stronger effect = lower value
In short: as §1

Acot3 = settings: ABPP-MudPIT FP-biotin spectral counts, at 1 µM, stronger effect = lower value
In short: as §1

Acot6 = settings: ABPP-MudPIT FP-biotin spectral counts, at 1 µM, stronger effect = lower value
In short: as §1

Acot7 = settings: ABPP-MudPIT FP-biotin spectral counts, at 1 µM, stronger effect = lower value
In short: as §1

[1] = molecular target: Acyl-protein thioesterase 1 (Mus musculus) (UniProt P97823); settings: ABPP-MudPIT FP-biotin spectral counts, Lypla1, at 1 µM, stronger effect = lower value
Sequence of Acyl-protein thioesterase 1 (Mus musculus) (P97823 whole entry, looked up): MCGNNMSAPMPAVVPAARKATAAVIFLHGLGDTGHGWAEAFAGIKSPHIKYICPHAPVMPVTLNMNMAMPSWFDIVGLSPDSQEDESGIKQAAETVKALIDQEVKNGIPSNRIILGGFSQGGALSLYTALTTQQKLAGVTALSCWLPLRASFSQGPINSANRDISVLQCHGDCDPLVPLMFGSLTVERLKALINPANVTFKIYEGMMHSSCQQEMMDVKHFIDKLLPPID
In short: as §1

Apeh = settings: ABPP-MudPIT FP-biotin spectral counts, at 1 µM, stronger effect = lower value
In short: as §1

Bat5 = settings: ABPP-MudPIT FP-biotin spectral counts, at 1 µM, stronger effect = lower value
In short: as §1

Dpp8 = settings: ABPP-MudPIT FP-biotin spectral counts, at 1 µM, stronger effect = lower value
In short: as §1

Dpp9 = settings: ABPP-MudPIT FP-biotin spectral counts, at 1 µM, stronger effect = lower value
In short: as §1

Es1 = settings: ABPP-MudPIT FP-biotin spectral counts, at 1 µM, stronger effect = lower value
In short: as §1

Esd = settings: ABPP-MudPIT FP-biotin spectral counts, at 1 µM, stronger effect = lower value
In short: as §1

Faah = settings: ABPP-MudPIT FP-biotin spectral counts, at 1 µM, stronger effect = lower value
In short: as §1

Fam108a = settings: ABPP-MudPIT FP-biotin spectral counts, at 1 µM, stronger effect = lower value
In short: as §1

Fam108b1 = settings: ABPP-MudPIT FP-biotin spectral counts, at 1 µM, stronger effect = lower value
In short: as §1

Fam108c1 = settings: ABPP-MudPIT FP-biotin spectral counts, at 1 µM, stronger effect = lower value
In short: as §1

Fasn = settings: ABPP-MudPIT FP-biotin spectral counts, at 1 µM, stronger effect = lower value
In short: as §1

Lactb = settings: ABPP-MudPIT FP-biotin spectral counts, at 1 µM, stronger effect = lower value
In short: as §1

Lipe = settings: ABPP-MudPIT FP-biotin spectral counts, at 1 µM, stronger effect = lower value
In short: as §1

Lypla2 = settings: ABPP-MudPIT FP-biotin spectral counts, at 1 µM, stronger effect = lower value
In short: as §1

Lyplal1 = settings: ABPP-MudPIT FP-biotin spectral counts, at 1 µM, stronger effect = lower value
In short: as §1

Magl = settings: ABPP-MudPIT FP-biotin spectral counts, at 1 µM, stronger effect = lower value
In short: as §1

[2] = molecular target: Monoacylglycerol lipase ABHD6 (Mus musculus) (UniProt Q8R2Y0); settings: ABPP-MudPIT FP-biotin spectral counts, at 1 µM, stronger effect = lower value
Sequence of Monoacylglycerol lipase ABHD6 (Mus musculus) (Q8R2Y0 whole entry, looked up): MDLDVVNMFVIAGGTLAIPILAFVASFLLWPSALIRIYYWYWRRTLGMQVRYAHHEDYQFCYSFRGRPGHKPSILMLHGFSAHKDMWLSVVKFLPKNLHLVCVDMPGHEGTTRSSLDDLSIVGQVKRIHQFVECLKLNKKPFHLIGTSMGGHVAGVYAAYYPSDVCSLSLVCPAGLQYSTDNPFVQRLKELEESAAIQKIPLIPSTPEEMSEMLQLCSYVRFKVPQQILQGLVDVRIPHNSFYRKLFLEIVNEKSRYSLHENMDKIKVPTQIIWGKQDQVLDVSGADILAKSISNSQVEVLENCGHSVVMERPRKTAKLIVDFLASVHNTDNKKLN
In short: as §1

Nceh1 = settings: ABPP-MudPIT FP-biotin spectral counts, at 1 µM, stronger effect = lower value
In short: as §1

Pafah1b2 = settings: ABPP-MudPIT FP-biotin spectral counts, at 1 µM, stronger effect = lower value
In short: as §1

Pafah1b3 = settings: ABPP-MudPIT FP-biotin spectral counts, at 1 µM, stronger effect = lower value
In short: as §1

[3] = molecular target: Palmitoyl-protein thioesterase ABHD10, mitochondrial (Mus musculus) (UniProt Q6PE15); settings: ABPP-MudPIT FP-biotin spectral counts, at 1 µM, stronger effect = lower value
Sequence of Palmitoyl-protein thioesterase ABHD10, mitochondrial (Mus musculus) (Q6PE15 whole entry, looked up): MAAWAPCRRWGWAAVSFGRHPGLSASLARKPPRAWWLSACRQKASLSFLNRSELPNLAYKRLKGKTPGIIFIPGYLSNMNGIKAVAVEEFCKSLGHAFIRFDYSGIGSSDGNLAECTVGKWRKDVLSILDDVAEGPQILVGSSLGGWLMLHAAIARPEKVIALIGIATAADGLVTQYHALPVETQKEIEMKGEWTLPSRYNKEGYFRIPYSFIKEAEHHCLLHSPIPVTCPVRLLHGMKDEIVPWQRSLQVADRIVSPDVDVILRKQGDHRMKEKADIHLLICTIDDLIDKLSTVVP
In short: as §1

Parl = settings: ABPP-MudPIT FP-biotin spectral counts, at 1 µM, stronger effect = lower value
In short: as §1

Pla2g15 = settings: ABPP-MudPIT FP-biotin spectral counts, at 1 µM, stronger effect = lower value
In short: as §1

[4] = molecular target: Platelet-activating factor acetylhydrolase (Mus musculus) (UniProt Q60963); settings: ABPP-MudPIT FP-biotin spectral counts, Pla2g7 (pPAFAH), at 1 µM, stronger effect = lower value
Sequence of Platelet-activating factor acetylhydrolase (Mus musculus) (Q60963 whole entry, looked up): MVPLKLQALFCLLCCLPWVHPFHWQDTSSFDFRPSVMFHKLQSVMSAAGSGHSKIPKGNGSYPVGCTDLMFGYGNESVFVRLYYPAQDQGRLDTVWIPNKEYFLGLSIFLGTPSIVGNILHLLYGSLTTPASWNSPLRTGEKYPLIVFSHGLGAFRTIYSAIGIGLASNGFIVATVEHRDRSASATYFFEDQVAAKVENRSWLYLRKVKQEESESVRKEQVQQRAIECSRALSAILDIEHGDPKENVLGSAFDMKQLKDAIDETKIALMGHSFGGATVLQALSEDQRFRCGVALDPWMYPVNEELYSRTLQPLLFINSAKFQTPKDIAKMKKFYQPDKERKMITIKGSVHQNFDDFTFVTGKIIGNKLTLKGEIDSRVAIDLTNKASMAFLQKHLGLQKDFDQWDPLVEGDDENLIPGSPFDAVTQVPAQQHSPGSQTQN
In short: as §1

Pme1 = settings: ABPP-MudPIT FP-biotin spectral counts, at 1 µM, stronger effect = lower value
In short: as §1

Pnpla6 = settings: ABPP-MudPIT FP-biotin spectral counts, at 1 µM, stronger effect = lower value
In short: as §1

Pnpla8 = settings: ABPP-MudPIT FP-biotin spectral counts, at 1 µM, stronger effect = lower value
In short: as §1

Prcp = settings: ABPP-MudPIT FP-biotin spectral counts, at 1 µM, stronger effect = lower value
In short: as §1

Prepl = settings: ABPP-MudPIT FP-biotin spectral counts, at 1 µM, stronger effect = lower value
In short: as §1

[5] = molecular target: Prolyl endopeptidase (Mus musculus) (UniProt Q9QUR6); settings: ABPP-MudPIT FP-biotin spectral counts, Prep, at 1 µM, stronger effect = lower value
Sequence of Prolyl endopeptidase (Mus musculus) (Q9QUR6 whole entry, looked up): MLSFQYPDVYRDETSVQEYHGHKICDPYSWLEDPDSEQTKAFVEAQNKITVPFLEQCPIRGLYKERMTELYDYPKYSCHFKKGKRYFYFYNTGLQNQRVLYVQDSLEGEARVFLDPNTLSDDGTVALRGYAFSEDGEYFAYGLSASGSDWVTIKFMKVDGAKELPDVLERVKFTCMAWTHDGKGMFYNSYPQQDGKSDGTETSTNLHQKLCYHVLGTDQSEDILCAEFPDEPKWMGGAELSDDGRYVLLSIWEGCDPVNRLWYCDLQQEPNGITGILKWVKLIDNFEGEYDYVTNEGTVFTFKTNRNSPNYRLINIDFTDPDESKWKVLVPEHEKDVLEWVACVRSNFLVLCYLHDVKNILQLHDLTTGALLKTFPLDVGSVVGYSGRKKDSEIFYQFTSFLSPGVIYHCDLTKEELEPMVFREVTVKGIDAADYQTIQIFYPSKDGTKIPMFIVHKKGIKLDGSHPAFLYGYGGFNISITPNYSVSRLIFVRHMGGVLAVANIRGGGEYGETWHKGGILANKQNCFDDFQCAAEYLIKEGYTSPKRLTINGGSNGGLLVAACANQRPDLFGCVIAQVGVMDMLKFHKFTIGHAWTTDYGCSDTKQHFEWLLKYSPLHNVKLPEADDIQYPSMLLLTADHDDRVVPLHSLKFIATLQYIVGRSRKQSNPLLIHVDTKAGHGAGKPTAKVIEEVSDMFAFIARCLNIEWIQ
In short: as §1

Rbbp9 = settings: ABPP-MudPIT FP-biotin spectral counts, at 1 µM, stronger effect = lower value
In short: as §1

Tpp2 = settings: ABPP-MudPIT FP-biotin spectral counts, at 1 µM, stronger effect = lower value
In short: as §1

With `Cc1cc(N2CCN(C(=O)Oc3ccc(-c4ccccc4)cn3)CC2)c2ccccc2n1` the spectra count ratio compound/DMSO (Abhd11) was 1 (inactive), the spectra count ratio compound/DMSO (Abhd12) was 1.1 (inactive) and the spectra count ratio compound/DMSO (Abhd3) was 1.3 (inactive). The spectra count ratio compound/DMSO (Abhd4) was 1 (inactive), the spectra count ratio compound/DMSO (Ache) was 0.9 (inactive) and the spectra count ratio compound/DMSO (Acot1) was 1 (inactive). The spectra count ratio compound/DMSO (Acot2) was 1.4 (inactive), the spectra count ratio compound/DMSO (Acot3) was 0.8 (inactive) and the spectra count ratio compound/DMSO (Acot6) was 1 (inactive). The spectra count ratio compound/DMSO (Acot7) was 0.7 (inactive), the spectra count ratio compound/DMSO [1] was 1.6 (inactive) and the spectra count ratio compound/DMSO (Apeh) was 0.9 (inactive). The spectra count ratio compound/DMSO (Bat5) was 0.9 (inactive), the spectra count ratio compound/DMSO (Dpp8) was 0.9 (inactive) and the spectra count ratio compound/DMSO (Dpp9) was 1.1 (inactive). The spectra count ratio compound/DMSO (Es1) was 0, the spectra count ratio compound/DMSO (Esd) was 1.2 (inactive) and the spectra count ratio compound/DMSO (Faah) was 0.8 (inactive). For the same compound, the spectra count ratio compound/DMSO (Fam108a) was 0.9 (inactive), the spectra count ratio compound/DMSO (Fam108b1) was 1.1 (inactive) and the spectra count ratio compound/DMSO (Fam108c1) was 1 (inactive). For the same compound, the spectra count ratio compound/DMSO (Fasn) was 1 (inactive), the spectra count ratio compound/DMSO (Lactb) was 0.7 (inactive) and the spectra count ratio compound/DMSO (Lipe) was 1.3 (inactive). The spectra count ratio compound/DMSO (Lypla2) was 1.7 (inactive), the spectra count ratio compound/DMSO (Lyplal1) was 1.2 (inactive) and the spectra count ratio compound/DMSO (Magl) was 1.3 (inactive). For the same compound, the spectra count ratio compound/DMSO [2] was 1.1 (inactive), the spectra count ratio compound/DMSO (Nceh1) was 1.1 (inactive) and the spectra count ratio compound/DMSO (Pafah1b2) was 0.8 (inactive). The spectra count ratio compound/DMSO (Pafah1b3) was 0.8 (inactive), the spectra count ratio compound/DMSO [3] was 1.5 (inactive) and the spectra count ratio compound/DMSO (Parl) was 1.1 (inactive). The spectra count ratio compound/DMSO (Pla2g15) was 0.8 (inactive), the spectra count ratio compound/DMSO [4] was 0.1 and the spectra count ratio compound/DMSO (Pme1) was 1.3 (inactive). For the same compound, the spectra count ratio compound/DMSO (Pnpla6) was 0.8 (inactive), the spectra count ratio compound/DMSO (Pnpla8) was 0.9 (inactive) and the spectra count ratio compound/DMSO (Prcp) was 1 (inactive). For the same compound, the spectra count ratio compound/DMSO (Prepl) was 1.1 (inactive), the spectra count ratio compound/DMSO [5] was 1.2 (inactive) and the spectra count ratio compound/DMSO (Rbbp9) was 1.3 (inactive). The spectra count ratio compound/DMSO (Tpp2) was 1.2 (inactive).

Reference: PubChem BioAssay AID588785 (The Scripps Research Institute Molecular Screening Center, 2011)
